Our source for the IC50 values is ChEMBL document CHEMBL1157184, “Hymenoic acid, a novel specific inhibitor of human DNA polymerase lambda from a fungus of Hymenochaetaceae sp” (Bioorg Med Chem, 2008).

The structures appear in SMILES notation. pIC50: −log10 of the molar value.

The target in one assay is T1, DNA polymerase lambda (Homo sapiens, UniProt Q9UGP5).
T1 sequence (Q9UGP5 whole entry): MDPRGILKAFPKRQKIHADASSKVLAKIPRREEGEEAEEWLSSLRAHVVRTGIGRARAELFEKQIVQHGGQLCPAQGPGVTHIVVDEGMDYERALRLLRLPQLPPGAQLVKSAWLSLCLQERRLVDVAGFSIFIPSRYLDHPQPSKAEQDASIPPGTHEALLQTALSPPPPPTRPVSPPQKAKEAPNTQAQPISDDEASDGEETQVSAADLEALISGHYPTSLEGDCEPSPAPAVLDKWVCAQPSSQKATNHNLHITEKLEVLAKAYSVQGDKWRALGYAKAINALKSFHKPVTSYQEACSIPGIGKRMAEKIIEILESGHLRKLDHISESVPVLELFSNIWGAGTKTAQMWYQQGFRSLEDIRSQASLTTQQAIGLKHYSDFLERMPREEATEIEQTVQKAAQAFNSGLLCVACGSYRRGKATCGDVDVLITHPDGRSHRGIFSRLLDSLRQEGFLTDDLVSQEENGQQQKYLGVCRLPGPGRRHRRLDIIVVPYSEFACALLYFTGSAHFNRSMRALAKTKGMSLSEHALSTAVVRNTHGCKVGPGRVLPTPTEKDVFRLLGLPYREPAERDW
Kind of assay: Inhibition of human DNA polymerase lambda. An outline of the steps:
(§1)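 Dose-response was run on 0.05 U of full-length (residues 1–575), del-1 (133–575) or del-2 (245–575) human pol λ. Compound in DMSO was preincubated 10 min at 0 °C, then the reaction ran 60 min at 37 °C with poly(dA)/oligo(dT)12-18 and dTTP. Activity relative to the no-compound control; means ± SEM of three independent experiments.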

Another assay addresses DNA polymerase beta (Homo sapiens, UniProt P06746). Kind of assay: Inhibition of human DNA polymerase beta.
Assay [1] in a line: Inhibition of human N terminal deleted DNA polymerase lambda Del-1 mutant. An outline of the steps: as §1
Assay [2] in a line: Inhibition of human N terminal deleted DNA polymerase lambda Del-2 mutant. In a few lines: as §1

`C/C(=C\CC[C@H](C)C(=O)O)[C@H]1CC[C@H](C(=O)O)CC1` [HYMENOIC ACID]: the pIC50 at DNA polymerase lambda was 4.04; at DNA polymerase beta it was less than 3.70; in assay [1], less than 3.70; in assay [2], less than 3.70.
